Calls of active or inactive are those of the source. No cut-off for these calls is given here.
Tests used:
[1] = Half life in human serum at 200 uM by RP-HPLC analysis; format: ADME
How it was run: (§1)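 DMSO stock (10 mM) added to prewarmed human serum (male AB plasma) to a final 200 μM. Incubated at 37 ± 0.5 °C; aliquots deproteinized with acetonitrile containing 0.1% TFA. Parent, aspirin and metabolites quantified by RP-HPLC, calibration 1–200 μM. Pseudo-first-order half-life; peak aspirin expressed as % of initial carbonate. At least triplicate.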

[2] = Antiaggregatory activity in plasma rich human platelets assessed as inhibition of collagen-induced platelet aggregation preincubated for 10 mins before collagen challenge measured 10 mins after stimulus addition; format: functional
How it was run: (§2)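 Human PRP from citrated venous blood of drug-free healthy volunteers, centrifuged 210g for 20 min. Compound (vehicle 0.5% DMSO) preincubated 10 min, then collagen at submaximal 0.8–1.5 μg/mL. Light-transmission aggregometry with stirring at 1000 rpm, 37 °C, recorded 10 min. Reported as % inhibition versus control (at 300 μM) or IC50 by nonlinear regression. At least five experiments.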

[3] = Chemical stability of the compound in acidic medium assessed as unchanged compound after 3 hrs at pH 1 by RP-HPLC analysis; format: physicochemical; details: read-out: Stability
How it was run: (§3)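 A 0.5 mM DMSO solution (2 mL) was diluted to 10 mL with 0.1 M HCl (pH 1.0) or 50 mM phosphate buffer (pH 7.4). Held at 37 ± 0.5 °C and sampled over time by RP-HPLC on C18 with acetonitrile/water 0.1% TFA gradient. Percent unchanged reported at 3 h. Triplicate.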

[4] = Chemical stability of the compound in phosphate buffer assessed as unchanged compound after 3 hrs at pH 7.4 by RP-HPLC analysis; format: physicochemical; details: read-out: Stability; how it was run: as §3
[5] = species on record: Homo sapiens; test: Chemical stability of compound in human serum assessed as maximal amount of aspirin released; format: ADME; how it was run: as §1
[6] = test system: Aorta; test: Vasodilatory activity at endothelium denuded Wistar rat thoracic aorta assessed as relaxation of phenylephrine-induced contraction preincubated for 30 mins before phenylephrine challenge in presence of 1 uM soluble guanylate cyclase inhibitor H-[1,2,4]Oxadiazolo[4,3-a]quinoxalin-1-one; format: functional, tissue-based
How it was run: (§4)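 Male Wistar rat (180–200 g) thoracic aorta strips at 37 °C, 95% O2/5% CO2, pH 7.4, equilibrated 1.5 h, then precontracted with 1 μM L-phenylephrine. Cumulative vasodilator concentrations added at plateau; isometric recording. EC50 ± SEM from at least five experiments. ODQ runs: 1 μM inhibitor added before contraction, preincubated ≥30 min before vasodilator.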

[7] = test system: Aorta; test: Vasodilatory activity at endothelium denuded Wistar rat thoracic aorta assessed as relaxation of phenylephrine-induced contraction; format: functional, tissue-based; how it was run: as §4
[8] = test system: Platelet; test: Antiaggregatory activity in plasma rich human platelets assessed as inhibition of collagen-induced platelet aggregation at 300 uM preincubated for 10 mins before collagen challenge measured 10 mins after stimulus addition; format: functional; how it was run: as §2
[9] = test system: Aorta; test: Vasodilatory activity at endothelium denuded Wistar rat thoracic aorta assessed as relaxation of KCl-induced contraction preincubated for 30 mins before KCl challenge in presence of 10 uM ATP-modulated K+ channel inhibitor glibenclamide; format: functional, tissue-based
How it was run: (§5)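 Endothelium-denuded thoracic aorta strips from male Wistar rats (180–200 g) at 37 °C, gassed 95% O2/5% CO2, pH 7.4. Equilibrated 1.5 h, contracted with 25 mM KCl, then cumulative compound concentrations added at plateau; isometric tension recorded. EC50 ± SEM; at least five experiments. For glibenclamide runs, 10 μM added before contraction, ≥30 min before vasodilator.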

[10] = test system: Aorta; test: Vasodilatory activity at endothelium denuded Wistar rat thoracic aorta assessed as relaxation of KCL-induced contraction preincubated for 30 mins before KCL challenge; format: functional, tissue-based; how it was run: as §5

| Structure (SMILES) | half-life at 200 µM [1] | IC50 [2] | remaining at 3 h [3] | remaining at 3 h [4] | Activity [5] | EC50 [6] | EC50 [7] | Activity [8] | EC50 [9] | EC50 [10] |
| --- | --- | --- | --- | --- | --- | --- | --- | --- | --- | --- |
| CC(=O)Oc1ccccc1C(=O)OCOC(=O)Oc1ccc(-c2cc(=S)ss2)cc1 | 2.1 min | 150 µM | 96% | 80% | 36% |  |  |  |  |  |
| CC(=O)Oc1ccccc1C(=O)OCOC(=O)Oc1ccc(CCCO[N+](=O)[O-])cc1 | 1.6 min | 68 µM | 98% | 98% | 40% |  |  |  |  |  |
| O=[N+]([O-])OCCCO [ABRUCOMSTAT] |  |  |  |  |  | > 100 µM | 4 µM | inactive |  |  |
| Oc1ccc(-c2cc(=S)ss2)cc1 |  |  |  |  |  |  |  | inactive | 17 µM | 5.9 µM |
| CC(=O)Oc1ccccc1C(=O)O [ASPIRIN] | 63 min | 54 µM | 90% | 90% |  |  |  |  |  |  |
| O=[N+]([O-])OCCCc1ccc(O)cc1 |  |  |  |  |  | > 100 µM | 1 µM |  |  |  |
| CC(=O)Oc1ccccc1C(=O)OCOC(=O)OCCOc1ccc(-c2cc(=S)ss2)cc1 | 3 min | 16 µM | 98% | 96% | 42% |  |  |  |  |  |
| CC(=O)Oc1ccccc1C(=O)OCOC(=O)OCCCO[N+](=O)[O-] | < 1 min | 194 µM | 98% | 98% | 9% |  |  |  |  |  |
| OCCOc1ccc(-c2cc(=S)ss2)cc1 |  |  |  |  |  |  |  |  | 16 µM | 8 µM |
| CC(=O)Oc1ccccc1C(=O)OCOC(=O)Oc1ccc(CC(CO[N+](=O)[O-])O[N+](=O)[O-])cc1 (configuration not stated) | 2.2 min | 103 µM | 98% | 95% | 34% |  |  |  |  |  |
| CC(=O)Oc1ccccc1C(=O)OCOC(=O)OCC(CO[N+](=O)[O-])O[N+](=O)[O-] (configuration not stated) | < 1 min | 93 µM | 98% | 85% | 25% |  |  |  |  |  |
| O=[N+]([O-])OCC(Cc1ccc(O)cc1)O[N+](=O)[O-] (configuration not stated) |  |  |  |  |  | > 100 µM | 0.13 µM | inactive |  |  |

Source: ChEMBL document CHEMBL1817543, “New nitric oxide or hydrogen sulfide releasing aspirins” (J Med Chem, 2011)
